Measured values from different studies.
Protocols differ between the studies behind these lines.
Read-out: enzyme activity
Mode: inhibitor
RET: Proto-oncogene tyrosine-protein kinase receptor Ret (RET, Homo sapiens, UniProt P07949)
RET V804L: Proto-oncogene tyrosine-protein kinase receptor Ret (RET, Homo sapiens, UniProt P07949, V804L)

Compound | target | technique | tested at | inhibition
C=CC(=O)Nc1cc(Nc2nccc(Nc3cc(Cl)c(F)cc3C(C)(C)O)n2)c(OC)cc1N1CC[C@@H](N(C)C)C1 | RET | – | 1 µM | 1%
COc1cc2ncnc(Nc3ccc(Oc4ccccc4)cc3C)c2cc1OC | RET | – | 1 µM | 34%
CNCc1ccc(-c2cc(-c3nc(-c4ccc(S(=O)(=O)C(C)C)cc4)cnc3N)on2)cc1 | RET | – | 2 µM | 42%
COc1cc2nccc(Oc3ccc(NC(=O)c4c5n(n(-c6ccc(F)cc6)c4=O)CCCC5)cc3)c2cc1OC | RET | – | 0.1 µM | 15%
CC/C(=N\NC(=O)NCc1cccc(O)c1)c1ccc(O)c(C)c1O | RET | – | 0.1 µM | 0.2%
COc1cc(-c2cc(-c3ccc(N4CCNCC4)cc3)cnc2N)cc(OC)c1OC | RET V804L | – | 0.1 µM | 2%
COc1cc2ncnc(Nc3ccc(Oc4ccccc4)c(C)c3C)c2cc1OC | Proto-oncogene tyrosine-protein kinase receptor Ret (RET, Homo sapiens, UniProt P07949, Y791F) | – | 1 µM | 31%
CNC(=O)c1cc2c(Oc3ccc(NC(=O)C4(C(=O)Nc5ccc(F)cc5)CC4)cc3)ccnc2cc1OC | RET V804L | radiometric | 1 µM | 90%
